# Legend:
# D(3) dopamine receptor = D(3) dopamine receptor (Rattus norvegicus, UniProt P19020); assay: Displacement of [3H]spiperone from rat dopamine D3 receptor after 60 mins
# D(2) dopamine receptor [1] = target: T1, D(2) dopamine receptor (Homo sapiens, UniProt P14416); assay: Displacement of [3H]spiperone from human D2L receptor at 1 uM after 60 mins
# [2] = target: D(3) dopamine receptor (Rattus norvegicus) (UniProt P19020); assay: Displacement of [3H]-spiperone from rat D3 receptor after 60 mins
# [3] = target: D(4) dopamine receptor (Homo sapiens) (UniProt P21917); assay: Displacement of [3H]-YM-09151-2 from human D4.2 receptor after 60 mins
# Sequence of D(4) dopamine receptor (Homo sapiens) (P21917 whole entry, looked up): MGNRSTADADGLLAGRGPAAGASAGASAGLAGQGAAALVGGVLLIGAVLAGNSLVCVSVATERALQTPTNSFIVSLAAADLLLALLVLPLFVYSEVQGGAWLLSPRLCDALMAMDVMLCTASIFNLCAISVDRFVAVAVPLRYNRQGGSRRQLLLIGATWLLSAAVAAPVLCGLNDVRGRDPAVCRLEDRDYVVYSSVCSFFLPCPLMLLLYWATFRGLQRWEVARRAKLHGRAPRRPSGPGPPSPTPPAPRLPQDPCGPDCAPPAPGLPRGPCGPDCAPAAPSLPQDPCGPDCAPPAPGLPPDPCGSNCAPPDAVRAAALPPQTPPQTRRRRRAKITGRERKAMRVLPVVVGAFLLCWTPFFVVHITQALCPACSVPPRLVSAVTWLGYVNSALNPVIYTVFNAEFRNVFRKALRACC
# [4] = target: 5-hydroxytryptamine receptor 1A (Homo sapiens) (UniProt P08908); assay: Displacement of [3H]8-OH-DPAT from human 5-HT1A receptor after 60 mins
# Sequence of 5-hydroxytryptamine receptor 1A (Homo sapiens) (P08908 whole entry, looked up): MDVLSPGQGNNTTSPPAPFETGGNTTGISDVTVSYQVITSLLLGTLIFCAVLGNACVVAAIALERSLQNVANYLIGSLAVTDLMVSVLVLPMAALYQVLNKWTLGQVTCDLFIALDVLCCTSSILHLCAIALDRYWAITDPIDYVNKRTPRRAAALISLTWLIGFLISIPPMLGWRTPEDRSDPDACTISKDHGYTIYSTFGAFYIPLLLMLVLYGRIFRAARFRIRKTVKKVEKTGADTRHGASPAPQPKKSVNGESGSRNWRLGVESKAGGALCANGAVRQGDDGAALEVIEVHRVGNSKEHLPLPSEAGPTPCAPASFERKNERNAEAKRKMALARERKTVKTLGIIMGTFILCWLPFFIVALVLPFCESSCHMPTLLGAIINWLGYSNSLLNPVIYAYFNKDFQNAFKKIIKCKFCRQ
# D(2) dopamine receptor [5] = target: T1, D(2) dopamine receptor; assay: Displacement of [3H]spiperone from human D2L receptor after 60 mins
# Outline: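 Cloned human D2L receptor membranes from transfected cells were incubated 60 min at 27 °C with [3H]-spiperone (0.2 nM). Buffer was 50 mM Tris-HCl pH 7.4 with 10 mM MgCl2 and 1 mM EDTA, and haloperidol (10 µM) defined non-specific binding. Bound radioactivity was collected on 0.3% PEI-soaked GF/C filters and measured by scintillation counting.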
# T1 sequence (P14416 whole entry): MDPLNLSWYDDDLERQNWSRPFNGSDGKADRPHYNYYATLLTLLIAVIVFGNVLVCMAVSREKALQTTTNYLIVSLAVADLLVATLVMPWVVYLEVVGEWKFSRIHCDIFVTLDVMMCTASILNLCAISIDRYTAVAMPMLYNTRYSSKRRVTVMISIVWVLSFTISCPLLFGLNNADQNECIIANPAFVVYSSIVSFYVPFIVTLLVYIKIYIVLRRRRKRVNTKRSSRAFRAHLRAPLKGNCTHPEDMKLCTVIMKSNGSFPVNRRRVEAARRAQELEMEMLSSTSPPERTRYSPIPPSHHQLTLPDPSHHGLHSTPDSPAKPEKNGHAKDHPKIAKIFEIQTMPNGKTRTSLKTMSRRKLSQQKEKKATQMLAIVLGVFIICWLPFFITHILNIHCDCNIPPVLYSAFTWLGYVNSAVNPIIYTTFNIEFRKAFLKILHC
# Sequence of D(3) dopamine receptor (P19020 whole entry): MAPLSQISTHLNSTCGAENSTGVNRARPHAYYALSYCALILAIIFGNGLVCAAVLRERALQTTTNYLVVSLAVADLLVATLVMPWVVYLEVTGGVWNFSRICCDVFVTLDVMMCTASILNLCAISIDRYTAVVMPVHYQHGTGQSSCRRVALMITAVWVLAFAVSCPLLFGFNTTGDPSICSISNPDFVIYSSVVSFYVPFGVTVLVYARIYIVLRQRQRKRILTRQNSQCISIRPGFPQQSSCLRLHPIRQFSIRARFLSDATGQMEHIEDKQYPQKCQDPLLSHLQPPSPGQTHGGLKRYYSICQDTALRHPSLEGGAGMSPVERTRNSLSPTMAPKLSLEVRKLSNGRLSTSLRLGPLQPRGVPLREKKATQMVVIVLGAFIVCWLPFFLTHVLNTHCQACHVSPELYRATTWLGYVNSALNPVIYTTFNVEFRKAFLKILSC
Ki (D(3) dopamine receptor) [nM],inhibition (D(2) dopamine receptor [1]) [%],Ki [2] [nM],Ki [3] [nM],Ki [4] [nM],Ki (D(2) dopamine receptor [5]) [nM],Compound
71,46,175,17.8,4.59,–,COc1ccccc1N1CCN(CCCNC(=O)c2ccc3ccccc3c2)CC1
≤ 45,–,1.97,9.62,2.87,99,COc1ccccc1N1CCN(CCCCCCNS(=O)(=O)c2ccc3ccccc3c2)CC1
348,44,56,24.4,5.19,–,COc1ccccc1N1CCN(CCNS(=O)(=O)c2ccc3ccccc3c2)CC1
101,–,58.5,112,4.64,132,COc1ccccc1N1CCN(CCCNS(=O)(=O)c2ccc3ccccc3c2)CC1
113,–,66,–,–,890,COc1ccccc1N1CCN(CCNC(=O)c2ccc3ccccc3c2)CC1
84,–,12.5,–,–,438,COc1ccccc1N1CCN(CCCCCNS(=O)(=O)c2ccc3ccccc3c2)CC1
–,30,–,–,–,–,COc1ccccc1N1CCN(CCCCNC(=O)c2ccc3ccccc3c2)CC1
96,–,0.56,–,–,121,COc1ccccc1N1CCN(CCCCCCNC(=O)c2ccc3ccccc3c2)CC1
79,–,27.5,62,4.1,46.5,COc1ccccc1N1CCN(CCCCNS(=O)(=O)c2ccc3ccccc3c2)CC1

Compound,Ki (D(3) dopamine receptor) [nM],inhibition (D(2) dopamine receptor [1]) [%],Ki [2] [nM],Ki [3] [nM],Ki [4] [nM],Ki (D(2) dopamine receptor [5]) [nM]
COc1ccccc1N1CCN(CCCCCNC(=O)c2ccc3ccccc3c2)CC1,9.36,–,13,54,11.1,254
